HKDC1 inh – HKDC1 (human) hexokinase inhibition. Q2TB90. recombinant HKDC1, G6PDH/diaphorase resazurin coupled fluorescence. inhibition, % at 20 µM. AID 493160. hit rate 0.16% among 340,000;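 active = inhibition above about 35% when tested at 20 µM, limit read from the data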
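Test system: recombinant HKDC1 (HK5) hexokinase enzyme, produced in-house; Amount: enzyme 5 µg/mL final; Buffer or medium: Tris pH 8.0 buffer with MgCl2, Tween-20, BSA, BME; Reagent: glucose and ATP substrates; Doses: 20 µM test compound, 1% DMSO; Incubation: 90 min reaction incubation at room temperature, dark; Detection: resorufin fluorescence at 613 nm.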
TbHK1 inh – T. brucei hexokinase 1 inhibition; recombinant TbHK1, G6PDH-coupled NADH A340; inhibition, % at 10 µM; hit rate 0.11% among 220,000;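 active = inhibition of 50% or more in the single-dose primary screen; inactive = inhibition below 50%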
HSF1 inhib – HSF1 inhibition. NIH3T3-HGL HSE-luciferase, MG132-induced, luminescence 8 h; active compounds read low. activity change, negative = inhibition, % at 7.5 µM (by protocol). hit rate 0.77% among 300,000;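 active = more than half of replicate wells show activity change below -50%, luminescence cut by over half; inconclusive = some wells, but at most half, below -50%; inactive = no replicate well below -50%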;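 also: luciferase reports HSF-1 transcriptional activity via heat shock element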
HSF1 activator – increases HSF-1 driven luciferase reporter signal; NIH3T3-HGL HSF-1 luciferase reporter, MG132, 8 h; 100% = twice DMSO control signal; AID 504408; hit rate 1.7% among 300,000; activation, % at 9 µM;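 active = mean replicate activation of at least 50% with a set share of replicates each reaching 50%; inconclusive = only one of those two conditions met; inactive = mean below 50% and too few replicates reaching it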
Hsp70 act – transcriptional activators of Hsp70. activation, % at 10 µM. hit rate 0.04% among 200,000. AID 1203. HeLa Hsp70 promoter luciferase reporter, luminescence; scaled: vehicle 0, proteasome-inhibitor control 100%;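 active = activation above the mean across all tested compounds plus 3 SD, cutoff set per campaign, cut at about 5.5% in these data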
HSP90 inh – inhibitors of HSP90 luciferase refolding in rabbit reticulocyte lysate. hit rate 0.91% among 290,000. AID 1789. luciferase refolding luminescence, 3 h. inhibition, % at 5.6 µM;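 active = inhibition above the screen-wide mean plus 3 SD, computed separately per campaign, cut at about 16% in these data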;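 also: inhibitors lower the luminescence because luciferase stays unfolded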
HSP90 inh confirm – confirmation of HSP90 inhibitors | rabbit reticulocyte lysate, luciferase refolding luminescence, 3 h | AID 1846 | hit rate 64% among 2,300 | inhibition, % at 5.9 µM | shares compounds with HSP90 inh; in the data active = inhibition above about 18%
luciferase ctr – counter-screen for HSP90 inhibitors: inhibitors of firefly luciferase; shares compounds with HSP90 inh; purified native firefly luciferase, luminescence; inhibition, % at 5.9 µM; hit rate 48% among 2,300; AID 1847;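 active = inhibition above the mean inhibition of all tested sample wells plus 3 SD, cut at about 10% in these data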
Target sequence (P08659 whole entry, looked up): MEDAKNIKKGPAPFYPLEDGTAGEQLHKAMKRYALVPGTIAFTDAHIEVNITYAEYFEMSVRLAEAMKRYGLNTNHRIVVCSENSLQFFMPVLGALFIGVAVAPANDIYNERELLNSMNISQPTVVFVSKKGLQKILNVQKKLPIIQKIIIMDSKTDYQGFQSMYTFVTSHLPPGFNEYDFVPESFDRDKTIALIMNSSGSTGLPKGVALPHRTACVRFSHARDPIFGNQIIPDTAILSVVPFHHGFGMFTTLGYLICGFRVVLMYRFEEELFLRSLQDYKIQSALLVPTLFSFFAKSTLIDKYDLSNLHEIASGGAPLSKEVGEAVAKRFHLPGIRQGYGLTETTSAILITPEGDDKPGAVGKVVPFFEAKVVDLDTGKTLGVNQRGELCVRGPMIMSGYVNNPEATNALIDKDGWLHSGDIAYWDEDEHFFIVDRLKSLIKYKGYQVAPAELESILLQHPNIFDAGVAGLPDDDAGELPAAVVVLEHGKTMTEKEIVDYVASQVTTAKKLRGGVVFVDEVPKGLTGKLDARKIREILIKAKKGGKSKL
Of the large screens only hits and unclear results are named; the others gave an inactive call (follow-up assays come after a bar, where shown). Hits are enriched below; roughly 3.1% of the tested compounds scored in any of these assays.

CCN(CC)c1ncnc2scc(C3COc4ccccc4O3)c12 (configuration not stated)	HSF1 activator inconclusive
CC(C)(C)[C@@H]1C=C(C(=O)O)O[C@H](OCCCCO)C1	none (no result: TbHK1 inh, Hsp70 act, HSP90 inh)
O=C(Nc1ncc([N+](=O)[O-])s1)c1ccc2c(c1)OCO2	HSP90 inh 76 (no result: TbHK1 inh, Hsp70 act) | HSP90 inh confirm 87 | luciferase ctr 76
CCN(CC)c1ccc(NC(=O)COC(=O)/C=C/c2nc3ccccc3s2)cc1	none
O=C(C[C@H]1C/C=C\C[C@H](NC(=O)OCC2c3ccccc3-c3ccccc32)C(=O)OC[C@@H]2CCCN2C1=O)NCCO	none (no result: TbHK1 inh, HSF1 inhib, HSF1 activator, Hsp70 act, HSP90 inh)
CN=c1scc(-c2ccc(F)cc2)n1/N=C/c1ccc(O)c(O)c1	HSP90 inh 20 (no result: HSF1 inhib, HSF1 activator) | HSP90 inh confirm 42 | luciferase ctr 19
COc1ccc2oc(C(=O)Nc3ccccn3)c(C)c2c1	HSP90 inh 24.7 (no result: TbHK1 inh, Hsp70 act) | HSP90 inh confirm 46.3 | luciferase ctr 33.9
O=C(O)c1cc(N/N=C/c2cccnc2)ccc1Cl	HSP90 inh 30 (no result: Hsp70 act) | HSP90 inh confirm 39 | luciferase ctr inactive
O=C(Nc1ccc(OCc2ccccc2)cc1)c1cccs1	none (no result: TbHK1 inh, Hsp70 act)
COc1ccc2oc(C(=O)N3CCc4ccccc43)c(C)c2c1	HSF1 inhib inconclusive, HSP90 inh 22.7 (no result: TbHK1 inh, Hsp70 act) | HSP90 inh confirm 59.1 | luciferase ctr 46.5
CN(C)c1ccc(/C=C/c2nc3ccccc3c(=O)[nH]2)cc1	HSP90 inh 59 (no result: TbHK1 inh, Hsp70 act) | HSP90 inh confirm 76 | luciferase ctr 73
CCn1ncc(Br)c1C(=O)Nc1cccc(F)c1	none
O=C(NCc1ccccn1)c1cc(-c2ccccc2)nc2ccccc12	none
COc1ccc(-c2nc(-c3cccs3)no2)cc1	HSP90 inh 33 (no result: Hsp70 act) | HSP90 inh confirm 87 | luciferase ctr 81
C=CCC[C@H](Cc1ccc(F)cc1)C(=O)OC[C@H](C)NC(=O)[C@@H](CC=C)CC(=O)N[C@H](CO)Cc1ccccc1	none (no result: TbHK1 inh, HSF1 inhib, HSF1 activator, Hsp70 act, HSP90 inh)
COc1ccccc1Nc1nc(-c2sc(NC(=O)c3cccc(Cl)c3)nc2C)cs1	HSP90 inh 66 (no result: HKDC1 inh) | HSP90 inh confirm 61 | luciferase ctr inactive
CCCCNC(=S)N1CCN(CC)CC1	HSP90 inh 52.6 | HSP90 inh confirm inactive | luciferase ctr inactive
CCCCc1nnc(NC(=O)c2ccc3[nH]c(=O)c(=O)[nH]c3c2)s1	none (no result: TbHK1 inh, Hsp70 act)
O=[N+]([O-])c1ccc(O)c(N=Cc2sc3ccccc3c2O)c1	HSP90 inh 21 | HSP90 inh confirm inactive | luciferase ctr inactive
CCSCCOC(=O)C1=C(C)N(C)C(=O)NC1c1ccc2c(c1)OCO2 (configuration not stated)	none (no result: TbHK1 inh, Hsp70 act)
COC(=O)c1ccccc1NC(=O)CSc1nnc(C(CO)NC(=O)c2ccccc2Cl)n1C (configuration not stated)	none
COc1ccc(C2=NCCn3c2c2ccc(C(F)(F)F)cc2[n+]3[O-])cc1	none (no result: TbHK1 inh, Hsp70 act, HSP90 inh)
Cc1c(C(=O)N2CCN(S(=O)(=O)c3ccccc3)CC2)oc2ccc(Br)cc12	none (no result: TbHK1 inh, HSF1 inhib, HSF1 activator, Hsp70 act, HSP90 inh)
O=C1COC(c2ccccc2)=CN1Cc1ccccc1	none (no result: TbHK1 inh, Hsp70 act, HSP90 inh)
CCOC(=O)N1CCC(N2C(=O)c3ccccc3C2Nc2cc(C)cc(C)c2)CC1 (configuration not stated)	none (no result: Hsp70 act)
c1ccc(COc2cncc(-c3cccnc3)c2)cc1	none (no result: TbHK1 inh, HSF1 inhib, HSF1 activator, Hsp70 act, HSP90 inh)
Cc1cc(C)c(CN2CCN(C(=O)Cn3cnc(C(=O)Nc4ccc(C)c(C)c4)n3)CC2)c(C)c1	none (no result: TbHK1 inh, HSF1 inhib, HSF1 activator, Hsp70 act, HSP90 inh)
CCN1C=C(C(=O)c2ccccc2)C(=O)CC1	none (no result: TbHK1 inh, HSF1 inhib, HSF1 activator, Hsp70 act, HSP90 inh)
CCSCc1nnc(SCC(=O)Nc2ccc(OC)cc2)n1C	none
COc1ccc(S(=O)(=O)N2CCCCCC2)cc1C(=O)OCC(=O)NC(N)=O	none
Cc1ccsc1/C=N/Nc1cccc(C(=O)O)c1	HSF1 inhib -54, HSP90 inh 65 | HSP90 inh confirm 94 | luciferase ctr 92
CC[C@H]1C(=O)[C@@H](Cc2ccccc2)[C@@H]2CCN3C(=O)CCC[C@H]1[C@H]23	none (no result: TbHK1 inh, HSF1 inhib, HSF1 activator, Hsp70 act, HSP90 inh)
Cc1nc(NC(N)=S)sc1C(=O)Nc1ccccc1	HSP90 inh 18.8 | HSP90 inh confirm 25.9 | luciferase ctr inactive
COc1ccc(N2CCN(C(=O)c3ccc4nc(N5CCCCC5)sc4c3)CC2)cc1	HSP90 inh 19 | HSP90 inh confirm 29 | luciferase ctr inactive
Cc1cc(/C=C2\SC(=S)N(C)C2=O)c(C)n1-c1ccc(O)cc1	HSF1 inhib -52, HSP90 inh 60 (no result: Hsp70 act) | HSP90 inh confirm 82 | luciferase ctr 82
COc1ccc(/C=N/NC(=S)Nc2ccccc2[N+](=O)[O-])cc1O	HSP90 inh 51 | HSP90 inh confirm 53 | luciferase ctr 11
Cc1ccsc1/C=C1\CCc2ccccc2C1=O	HSP90 inh 31 | HSP90 inh confirm 79 | luciferase ctr 71
Cc1cc(C)c(C)c(SCC(=O)Nc2oc(C)c3c(C)n[nH]c(=O)c23)c1C	none (no result: TbHK1 inh, Hsp70 act, HSP90 inh)
Cc1ccc(NC(=O)Cc2ccc3c(c2)OCCO3)cc1S(=O)(=O)N1CCCCC1	HSP90 inh 27.1 (no result: Hsp70 act) | HSP90 inh confirm inactive | luciferase ctr inactive
O=C(NCCc1ccccc1)c1ccc([N+](=O)[O-])cc1	HSP90 inh 23 | HSP90 inh confirm 34 | luciferase ctr 30
O=C(O)c1cc(N/N=C/c2ccc(N3CCOCC3)cc2)ccc1Cl	HSP90 inh 39 (no result: Hsp70 act) | HSP90 inh confirm 83 | luciferase ctr 65
COc1ccc(C(=O)Nc2nnc(SCC(=O)NCc3ccco3)s2)c(OC)c1	HSP90 inh 43 (no result: TbHK1 inh, Hsp70 act) | HSP90 inh confirm 62 | luciferase ctr 60
COc1ccc(CCNC(=O)COc2ncnc3ccccc23)cc1OC	HSP90 inh 62 | HSP90 inh confirm inactive | luciferase ctr inactive
CCC(=O)NC1=C(NC(C)c2ccccc2)C(=O)c2ccccc2C1=O (configuration not stated)	none
CC1CC=C(O)C12OCC(C)(C)CO2 (configuration not stated)	none (no result: TbHK1 inh, HSF1 inhib, HSF1 activator, Hsp70 act, HSP90 inh)
Cc1nc(C)c(-c2csc(NCc3ccco3)n2)s1	none
CCOCC(=O)Nc1cc(C(=O)NCCc2ccccc2)ccc1Cl	HSP90 inh 17 | HSP90 inh confirm 32 | luciferase ctr inactive
CCN(CC)CCOC(=O)c1ccc(NC(=O)CCCN2C(=O)S/C(=C/c3ccc(OC)cc3)C2=S)cc1	HSP90 inh 34 (no result: TbHK1 inh, Hsp70 act) | HSP90 inh confirm 30 | luciferase ctr inactive
O=C(Nc1nc2cc3c(cc2s1)OCCO3)c1ccncc1	none (no result: HSF1 inhib, HSF1 activator)
CN(C)c1ccc(N=Cc2cccn2C)cc1	HSP90 inh 22 (no result: TbHK1 inh, Hsp70 act) | HSP90 inh confirm inactive | luciferase ctr inactive
Cc1nc(NC(=O)c2ccccc2)sc1-c1csc(NCc2ccco2)n1	HSP90 inh 48.3 | HSP90 inh confirm 28.9 | luciferase ctr inactive
COc1ccccc1Nc1nc(-c2sc(NC(=O)C(C)(C)C)nc2C)cs1	none
COc1ccc(-c2n(Cc3ccccc3)c3ccccc3[n+]2Cc2ccccc2)cc1	none
